Reference: ChEMBL document CHEMBL5678814, “Novel Mps1 Kinase Inhibitors with Potent Antitumor Activity” (Mol Cancer Ther, 2016)
Active and inactive are the calls of the source. The calls are words filed in the database; no cut-off is given here.

Experiments:
LU387 = test: Antitumor activity against human LU387 cells xenografted female athymic NMRI mouse model assessed as reduction in tumor size at 20 mg/kg,iv administered twice daily intermittent for 1 days on/6 days off; assay type: functional, organism-based; conditions: time 7.0 day, in the assay text read “once daily” for “twice daily”
In short: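 LU387 patient-derived tumor fragments (4–5 mm) transplanted s.c. into the flank of nude mice. Treatment started at ~40 mm2. Paclitaxel i.v. at 20 mg/kg once weekly (1 on/6 off). Tumor area (longest diameter × perpendicular) measured by caliper two to three times weekly. T/C computed from end-of-study tumor areas; 8–10 mice/group.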

A2780cis [1] = test: Antitumor activity against human A2780cis cells implanted female athymic NMRI mouse model assessed as induction in KNL1 at Thr-875 phosphorylation at 24 mg/kg,iv administered once for 1 day by immunohistochemical staining; assay type: functional, organism-based
In short: (§1)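 A2780cis tumors (2×10^6 cells in 100% Matrigel, s.c.) in female NMRI nude mice. Paclitaxel i.v. once at 24 mg/kg on day 1, started at ~52–60 mm2 tumor area. Tumors harvested 36 h after first treatment. Paraffin sections stained with rabbit anti-pThr875 KNL1 or anti-CASC5 (total KNL1), both 1:400. Positive pixels above background scored in three fields per slide.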

A2780cis [2] = test: Antitumor activity against human A2780cis cells implanted female athymic NMRI mouse model assessed as change in KNL1 total level at 24 mg/kg,iv administered for 1 day by immunohistochemical staining; assay type: functional, organism-based; in short: as §1
A2780cis [3] = test: Antitumor activity against human A2780cis cells xenografted in female athymic NMRI mouse assessed as increase in necrosis at 24 mg/kg,iv administered once for 1 day and measured after 8 hrs by H&E staining
A2780cis [4] = test: Antitumor activity against human A2780cis cells xenografted in female athymic NMRI mouse assessed as increase in apoptosis at 24 mg/kg,iv administered once for 1 day and measured after 8 hrs by H&E staining
A2780cis [5] = test: Antitumor activity against human A2780cis cells xenografted in female athymic NMRI mouse assessed as induction in atypical mitoses at 24 mg/kg,iv administered once for 1 day and measured after 8 hrs by H&E staining
[6] = system: KATO III stomach cancer cell line; test: Antiproliferative activity against human KATO III stomach cancer cell line assessed as cell growth inhibition incubated for 96 hrs by MTS assay; assay type: functional, cell-based
[7] = Half life in male Wistar rat plasma at 0.5 mg/kg, iv measured after 24 hrs by LC/-MS/MS analysis; assay type: ADME, organism-based
[8] = Volume of distribution at steady state in male Wistar rat plasma at 0.5 mg/kg, iv measured after 24 hrs by LC/-MS/MS analysis; assay type: ADME, organism-based; conditions: read-out: Vdss
[9] = Clearance in male Wistar rat blood at 0.5 mg/kg, iv measured after 24 hrs by LC/-MS/MS analysis; assay type: ADME, organism-based
[10] = Tmax in male Wistar rat plasma at 0.5 mg/kg, po measured after 24 hrs by LC/-MS/MS analysis; assay type: ADME, organism-based
In short: (§2)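 Male Wistar rats given 0.5 mg/kg orally. Plasma collected from 8 min to 24 h, precipitated with ice-cold acetonitrile (1:5), and analysed by LC/MS-MS. Cmax and Tmax read directly from concentration–time profiles.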

[11] = Cmax in male Wistar rat plasma at 0.5 mg/kg, po measured after 24 hrs by LC/-MS/MS analysis; assay type: ADME, organism-based; in short: as §2
[12] = Oral bioavailability in male Wistar rat plasma at 0.5 mg/kg measured after 24 hrs by LC/-MS/MS analysis; assay type: ADME, organism-based
[13] = Half life in female CD1 mouse plasma at 1 mg/kg, iv measured after 24 hrs by LC/-MS/MS analysis; assay type: ADME, organism-based
In short: (§3)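 Female CD1 mice received a single iv bolus of 1.0 mg/kg in 50% PEG 400, 10% ethanol and 40% water. Plasma was sampled at 2, 5, 15, 30 and 45 min and at 1, 2, 4, 6, 8 and 24 h, precipitated with ice-cold acetonitrile (1:5), and supernatants were quantified by LC/MS-MS. Parameters were estimated from plasma concentration data, with AUC by the log-linear trapezoidal rule.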

[14] = Volume of distribution at steady state in female CD1 mouse plasma at 1 mg/kg, iv measured after 24 hrs by LC/-MS/MS analysis; assay type: ADME, organism-based; conditions: read-out: Vdss; in short: as §3
[15] = Clearance in female CD1 mouse blood at 1 mg/kg, iv measured after 24 hrs by LC/-MS/MS analysis; assay type: ADME, organism-based
In short: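 Single dose to female mice, i.v. as bolus (1.0 mg/kg) or oral (1 mg/kg), in 50% PEG 400/10% ethanol/40% water. Plasma sampled up to 24 h: 2 min–24 h after i.v., 8 min–24 h after p.o. Samples precipitated with ice-cold acetonitrile (1:5) and analysed by LC/MS-MS. AUC by log-linear trapezoidal rule; Cmax and Tmax read directly from the profiles.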

[16] = Antitumor activity against human A2780cis cells xenografted female athymic NMRI mouse model assessed as T/C ratio at 5 mg/kg, po administered twice daily intermittent for 2 days on/5 days off; assay type: functional; conditions: time 7 day
[17] = Toxicity in human A2780cis cells xenografted female athymic NMRI mouse model assessed as change in body weight at 5 mg/kg, po administered twice daily intermittent for 2 days on/5 days off; assay type: organism-based; conditions: in vivo, 168 h, time 7 day
In short: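 A2780cis cells (2×10^6 in 100% Matrigel) implanted s.c. in athymic mice. Treatment started at ~30 mm2. Oral dosing twice daily, 2 days on/5 days off, with PEG 400/ethanol/Solutol vehicle controls. Dose based on individual body weight. Body weight monitored two to three times weekly as toxicity measure; >20% loss deemed toxic.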

NCI-H1299 = test: Synergistic antitumor activity against human NCI-H1299 cells xenografted female athymic NMRI mouse model assessed as MTD at 3 mg/kg,po administered twice daily intermittent for 2 days on/5 days off in the presence of paclitaxel relative to control; assay type: functional; conditions: time 7 day
[18] = Synergistic toxicity in human NCI-H1299 cells xenografted female athymic NMRI mouse model assessed as body weight loss at 3 mg/kg,po administered twice daily intermittent for 2 days on/5 days off in the presence of paclitaxel relative to control; assay type: organism-based; conditions: in vivo, 168 h, time 7 day
In short: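 NCI-H1299 cells (3×10^6 in 100% Matrigel) implanted s.c. in the inguinal region of athymic mice. Treatment started on day 8 at ~30 mm2. Mps1 inhibitor given p.o. 3 mg/kg twice daily, 2 days on/5 off. Paclitaxel i.v. 20 mg/kg once weekly, given within 1 h of the inhibitor on the same day. Body weight tracked two to three times weekly; >20% loss deemed toxic.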

[19] = Antitumor activity against human A2780cis cells implanted female athymic NMRI mouse model assessed as reduction in KNL1 at Thr-875 phosphorylation at 4 mg/kg,po administered for 2 days by immunohistochemical staining relative to control; assay type: functional; parameters: scale not given: the % may be the effect or the level left; conditions: time 2 day
[20] = Antitumor activity against human A2780cis cells implanted female athymic NMRI mouse model assessed as reduction in KNL1 at Thr-875 phosphorylation at 2 mg/kg,po administered for 2 days by immunohistochemical staining relative to control; assay type: functional; parameters: scale not given: the % may be the effect or the level left; conditions: time 2 day
[21] = Tmax in female NMRI mouse plasma at 1 mg/kg, po measured after 24 hrs by LC/-MS/MS analysis
[22] = Cmax in female NMRI mouse plasma at 1 mg/kg, po measured after 24 hrs by LC/-MS/MS analysis
[23] = Oral bioavailability in female NMRI mouse plasma at 1 mg/kg measured after 24 hrs by LC/-MS/MS analysis
Caov-3 cell line = test: Antiproliferative activity against human Caov-3 cell line assessed as cell growth inhibition incubated for 96 hrs by crystal violet staining; conditions: Caov-3, 96 h
LXF-289 cell line = test: Antiproliferative activity against human LXF-289 cell line assessed as cell growth inhibition incubated for 96 hrs by crystal violet staining; conditions: LXF-289, 96 h
SUM149PT = test: Synergistic antitumor activity against human SUM149 cells xenografted female athymic NMRI mouse model assessed as MTD at 1.5 mg/kg,po administered twice daily intermittent for 2 days on/5 days off measured after 48 days treatment in the presence of paclitaxel relative to control; conditions: time 48 day

## CC(=O)O[C@H]1C(=O)[C@@]2(C)[C@H]([C@H](OC(=O)c3ccccc3)[C@]3(O)C[C@H](OC(=O)[C@H](O)[C@@H](NC(=O)c4ccccc4)c4ccccc4)C(C)=C1C3(C)C)[C@]1(OC(C)=O)CO[C@@H]1C[C@@H]2O
LU387
  Activity: Active
A2780cis [1]
  Activity: Active
A2780cis [2]
  Activity: Active
A2780cis [3]
  Activity: Active
A2780cis [4]
  Activity: Active
A2780cis [5]
  Activity: Active

## COc1ccc(Oc2cc(NCCC(F)(F)F)c3ncc(-c4ccc(C(=O)NC5CC5)c(C)c4)n3n2)c(F)c1F [BAY-1217389]
[6]
  IC50: > 300 nM
[7]
  half-life: 7.8 h
[8]
  Vd: 2.2 L/kg
[9]
  clearance: 9 mL/min/kg
[10]
  Tmax: 1.5 h
[11]
  Cmax: 177 ng/mL
[12]
  bioavailability: 73%
[13]
  half-life: 4.1 h
[14]
  Vd: 2.7 L/kg
[15]
  clearance: 13.7 mL/min/kg
[16]
  T/C: 0.53
[17]
  Activity: Non-Toxic
NCI-H1299
  MED: 60%
[18]
  Activity: > 10%
[19]
  Activity: 80%
[20]
  Activity: 60%
[21]
  Tmax: 7 h
[22]
  Cmax: 74 ng/mL
[23]
  bioavailability: 37%
Caov-3 cell line
  IC50: 36 nM
LXF-289 cell line
  IC50: 3.3 nM
SUM149PT
  MED: 30%
